Results on five compounds are retold here after publication PMC6297906 (Computational and Structural Biotechnology Journal, 2018).

The subject of one data set is HepG2 cells. The experiment in a line: MTT assay, HepG2. The class given is cell-based, human. Particulars: read-out: IC50 HepG2, 72 h treatment. Put shortly:
(§1)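 Cells grown in DMEM with 10% FBS, penicillin and streptomycin, seeded at 5 × 10^3 per well for 24 h. Test compound added at 0, 1.56, 3.125, 6.25, 12.5, 25, 50 or 100 μM for 72 h. MTT (5 mg/mL stock) added for 4 h; medium replaced by DMSO; absorbance read at 490 nm for IC50.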

Another data set relates to A549 cells. The experiment in a line: MTT assay, A549. The data set is classed as cell-based, human. Particulars: read-out: IC50 A549, 72 h treatment. The gist of the method: as §1
For data set [1], the system named is MDA-MB-231 cells. The data set is described as follows: MTT assay, MDA-MB-231. The class given is cell-based, human. The following applies: read-out: IC50 MDA-MB-231, 72 h treatment. Put shortly: as §1
Background: Tetrazolium dyes change colour on reduction, which living cells bring about.

Another data set concerns MCF-7 cells. The experiment in a line: MTT assay, MCF-7. The data set is classed as cell-based, human. The following applies: read-out: IC50 MCF-7, 72 h treatment. Put shortly:
as §1

In another data set the test system is HaCaT cells. The data set is described as follows: MTT assay, HaCaT normal cells. The following applies: read-out: IC50 HaCaT, 72 h treatment, normal cell line. The data set is classed as cell-based, human. Put shortly: as §1
The test system of data set [2] is MDA-MB-231 cells. The experiment in a line: Wound-healing assay. The data set is classed as cell-based, human. The following applies: 72 h. The gist of the method: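 MDA-MB-231 cells (1 × 10^5/well) grown to >85% confluence, then scratched with a pipette tip. Treated with test compound (0, 2, 4 μM). The same field imaged every 24 h. Migration rate taken as scratch filling, averaged over 10 fields; N = 8. Means ± SEM; one-way ANOVA.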

Data set [3] is described as follows: Octanol/water partition coefficient. The following applies: room temperature. The class given is physicochemical. Put shortly:
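Lipophilicity taken as Po/w = Ao/Aw. Test compound concentrations in the octanol and water phases measured from electronic absorption spectra.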

Another data set has as its system HUVECs. The experiment in a line: Tube formation assay. The data set is classed as cell-based. The following applies: 5 and 10 μM, 6 h, VEGF 200 ng/mL. The gist of the method: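 Matrigel thawed at 4 °C for 24 h, coated into prechilled wells and set at 37 °C for at least 60 min. HUVECs (3 × 10^4) plated in DMEM with VEGF (200 ng/mL) plus test compound (0, 5, 10 μM) for 6 h at 37 °C. Tube networks imaged and analysed.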

The subject of data set [4] is MDA-MB-231 cells in zebrafish xenografts. The experiment in a line: Zebrafish xenograft breast cancer model. The class given is in vivo. The following applies: 5 μM, 72 h. Put shortly:
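DiI-labelled MDA-MB-231 cells (10^7 cells/mL; 50–500 cells) microinjected into the perivitelline space near the SIVs of Tg(fli1:EGFP) zebrafish embryos at 48 hpf. Xenografted fish kept 10 per well in 2 mL aquaculture water with 0 or 5 μM test compound for 72 h. Fluorescence imaging every 24 h; n = 10/group.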

The subject of data set [5] is transgenic Tg(fli1a:EGFP) zebrafish embryos. The experiment in a line: Angiogenic effect in vivo, transgenic zebrafish embryos. The following applies: 5.0 μM, compared with PTK787.
The test system of data set [6] is MDA-MB-231 cells. The data set is described as follows: Immunofluorescence of paxillin and F-actin. Particulars: 5 and 10 μM, 24 h. The class given is cell-based, human. Put shortly: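 MDA-MB-231 cells on cover glass, exposed to test compound (0, 5, 10 μM) for 24 h, then fixed in 4% formaldehyde 25 min and blocked in 5% BSA 30 min. Stained with rabbit monoclonal anti-paxillin (1:100, 60 min), Alexa Fluor 488 anti-rabbit (1:200, 30 min), rhodamine phalloidin for F-actin (1:100, 30 min) and DAPI (0.5 μg/mL, 8 min). PBS washes between steps; confocal imaging.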

For data set [7], the system named is MDA-MB-231 cells. The data set is described as follows: Comet assay. The data set is classed as cell-based, human. The following applies: 5 and 10 μM.
In data set [8] the test system is MDA-MB-231 cells. The experiment in a line: TUNEL assay. The following applies: 20 μM. The class given is cell-based, human. The gist of the method:
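MDA-MB-231 cells given test compound (0, 10, 20 μM). Fixed in 4% p-formaldehyde in PBS 30 min; permeabilised with 0.3% Triton X-100 in PBS (25 °C, 8 min). TUNEL reaction mixture applied 1 h, then DAPI (0.5 μg/mL, 37 °C, 8 min) in the dark. Read by fluorescence microscopy.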

Data set [9] concerns MDA-MB-231 cells. The experiment in a line: FITC-conjugated gelatin invasion assay. The class given is cell-based, human. The following applies: 5 μM, 24 h. The gist of the method:
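MDA-MB-231 cells (2 × 10^5 per well) treated with 0 or 5 μM test compound, plated on FITC-gelatin-coated coverslips, and incubated 24 h at 37 °C. Gelatin degradation (dark holes) imaged by laser confocal microscopy; invasive percentage derived. Means ± SEM; one-way ANOVA versus control.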

Several values for one entry are separate records, joined by “and”; a condition that tells them apart may be missing. Identical values can stand only once.

As usually defined, the IC50 is the midpoint of a concentration-inhibition curve. As to `N.N.[Cl][Pt][Cl]` [Cis-platin, cisplatin, reference compound], the 50% inhibitory concentration (IC50) in the data set on HepG2 cells was found to be 15.5 ± 0.4 µM; in the data set on A549 cells, 21.1 ± 0.2 µM; with MDA-MB-231 cells [1], 20.9 ± 1.9 µM; in the data set on MCF-7 cells, 86.6 ± 5.9 µM; in the data set on HaCaT cells, 7.1 ± 0.5 µM.

Consider “[Ru(bpy)2(7-BEDPPZ)](ClO4)2 [Ru(bpy)2BEDPPZ]”, for which the IC50 in the data set with HepG2 cells is 97.5 ± 4.4 µM; with A549 cells, 20 ± 0.7 µM; with MDA-MB-231 cells [1], ~17.2 µM and 17.2 µM; in the data set on MCF-7 cells, 74.9 ± 3.5 µM; with HaCaT cells, 47.2 ± 2.6 µM. The wound-healing rate result is reported as “less than half of the control group” in the data set on MDA-MB-231 cells [2] (2 μM, versus control) and “further decreased” in the data set on MDA-MB-231 cells [2] (4 μM). The logPo/w in data set [3] is −0.87. In addition, the “tube formation of HUVECs” value with HUVECs is given as “inhibited notably”. Further, the “metastasis of MDA-MB-231 cells into blood vessels” value in data set [4] is “scarce MDA-MB-231 cells were found in the blood vessel”. In [4] (versus control), the “number of MDA-MB-231 cells in zebrafish (proliferation)” value is reported as “notably reduced”. Moreover, the “total area of SIV (tumor angiogenesis)” value in [4] (versus control) is “obviously less than that in the control group”. Also, the ISV formation inhibition result in data set [5] is recorded as “more effectively inhibited ISV formation than PTK787”. Also, in the data set on MDA-MB-231 cells [6], the “quantity of paxillin (focal adhesions)” value is “decreased quantity of paxillins”. In addition, the “stress fibers (F-actin)” value with MDA-MB-231 cells [6] is recorded as “inhibited”. In addition, the “endogenous DSBs (olive tail moment, comet assay)” value in the data set on MDA-MB-231 cells [7] is on record as “extremely increased”. Further, in the data set on MDA-MB-231 cells [7] (24 h), the “percentage of γH2AX focal positive cells” value was “obviously increased”. In addition, the “apoptotic cells (TUNEL)” value in the data set on MDA-MB-231 cells [8] was “many apoptotic cells were observed”. The “invasive capability (FITC-gelatin degradation)” value in the data set with MDA-MB-231 cells [9] is “markedly suppressed”.

On to “[Ru(bpy)2(7-CH3-DPPZ)](ClO4)2 [Ru(bpy)2MDPPZ]”, for which the 50% inhibitory concentration (IC50) with HepG2 cells was more than 100 µM; in the data set on A549 cells, 93.3 ± 4.1 µM; with MDA-MB-231 cells [1], more than 100 µM; in the data set with MCF-7 cells, 9.7 ± 6.1 µM; in the data set with HaCaT cells, more than 100 µM. In data set [3], this compound gave a logPo/w of −2.17.

As for “[Ru(bpy)2(DPPN)](ClO4)2 [Ru(bpy)2BnDPPZ]”, the IC50 in the data set on HepG2 cells was 23 ± 1.1 µM; in the data set on A549 cells, 32.5 ± 1.6 µM; in the data set with MDA-MB-231 cells [1], more than 100 µM; in the data set on MCF-7 cells, more than 100 µM; with HaCaT cells, more than 100 µM. The logPo/w in data set [3] is −1.65.

Consider [Ru(bpy)2DPPZ](ClO4)2, for which the IC50 in the data set on HepG2 cells, in the data set on A549 cells, in the data set with MDA-MB-231 cells [1], with MCF-7 cells and in the data set with HaCaT cells was more than 100 µM each time. The compound further had a logPo/w in data set [3] of −1.87.
